# Measured values reported in article PMC5879491 (Journal of the American Chemical Society, 2018).
# Tests used:
# H3R [1] = biological target: T1, H3R (Homo sapiens, UniProt Q9Y5N1); assay type: binding; conditions: for effect of illumination of compound solution at 360 ± 20 nm on affinity: data not shown
# Outline: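 A 1 mM stock of test compound was either illuminated at 360 ± 20 nm to PSS (checked by LC–MS) or kept dark; all later handling was in darkness. Competition ran at 10^-5 to 10^-12 M against 1.6 nM [3H]-Nα-methylhistamine. Membranes were homogenates of HEK293T cells PEI-transfected 48 h with human H3R (445 isoform). Incubation was 2 h at 25 °C in 50 mM Tris–HCl pH 7.4, followed by GF/C filtration and scintillation counting. Ki was obtained by Cheng–Prusoff; the shift was pKi cis minus pKi trans.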
# hH2R = hH2R (Homo sapiens, UniProt P25021); assay: H2R radioligand binding
# hH4R = hH4R (Homo sapiens, UniProt Q9H3N8); assay: H4R radioligand binding
# H3R [2] = biological target: T1, H3R; assay: Two-electrode voltage clamp; assay type: cell-based
# [3] = Real-time photoisomerization rate by UV-vis under perpendicular illumination; assay type: physicochemical; conditions: 25 μM in 50 mM Tris-HCl pH 7.4 + 1% DMSO-d6
# Outline: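 Real-time kinetics: test compound at 25 μM in 50 mM Tris–HCl pH 7.4 with 1% DMSO-d6. Illumination alternated between 360 ± 20 nm and 434 ± 9 nm, delivered perpendicular to the spectrometer beam. Spectra were taken at 1 s intervals, with absorbance followed at 344 or 319 nm depending on compound. Photoisomerization half-lives came from fits to the absorbance data.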
# [4] = Photostability and fatigue resistance under prolonged or repeated illumination; assay type: physicochemical
# T1 sequence (Q9Y5N1 whole entry, canonical isoform): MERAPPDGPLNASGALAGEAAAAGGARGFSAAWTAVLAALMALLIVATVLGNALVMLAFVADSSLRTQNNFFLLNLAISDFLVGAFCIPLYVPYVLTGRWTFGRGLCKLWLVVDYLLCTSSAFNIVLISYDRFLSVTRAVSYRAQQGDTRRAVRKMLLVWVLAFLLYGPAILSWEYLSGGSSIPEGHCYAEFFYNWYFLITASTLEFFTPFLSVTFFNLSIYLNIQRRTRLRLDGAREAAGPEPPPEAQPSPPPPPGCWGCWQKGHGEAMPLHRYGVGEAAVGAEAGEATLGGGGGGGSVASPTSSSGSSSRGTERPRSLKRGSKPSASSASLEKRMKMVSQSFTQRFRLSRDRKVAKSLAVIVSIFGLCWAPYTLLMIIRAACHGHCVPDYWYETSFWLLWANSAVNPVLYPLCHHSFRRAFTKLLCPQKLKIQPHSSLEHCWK
# Chain of hH4R (Q9H3N8 whole entry): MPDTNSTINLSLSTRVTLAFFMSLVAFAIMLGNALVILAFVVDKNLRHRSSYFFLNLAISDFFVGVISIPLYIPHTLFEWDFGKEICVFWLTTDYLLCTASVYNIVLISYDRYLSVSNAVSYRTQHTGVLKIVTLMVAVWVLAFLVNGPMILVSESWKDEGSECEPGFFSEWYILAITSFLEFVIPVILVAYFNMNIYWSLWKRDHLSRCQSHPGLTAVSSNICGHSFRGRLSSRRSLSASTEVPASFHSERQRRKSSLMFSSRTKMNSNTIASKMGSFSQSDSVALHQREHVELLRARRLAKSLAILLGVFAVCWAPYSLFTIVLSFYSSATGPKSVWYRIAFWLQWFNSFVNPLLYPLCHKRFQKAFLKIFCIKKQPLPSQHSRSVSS
# Chain of hH2R (P25021 whole entry): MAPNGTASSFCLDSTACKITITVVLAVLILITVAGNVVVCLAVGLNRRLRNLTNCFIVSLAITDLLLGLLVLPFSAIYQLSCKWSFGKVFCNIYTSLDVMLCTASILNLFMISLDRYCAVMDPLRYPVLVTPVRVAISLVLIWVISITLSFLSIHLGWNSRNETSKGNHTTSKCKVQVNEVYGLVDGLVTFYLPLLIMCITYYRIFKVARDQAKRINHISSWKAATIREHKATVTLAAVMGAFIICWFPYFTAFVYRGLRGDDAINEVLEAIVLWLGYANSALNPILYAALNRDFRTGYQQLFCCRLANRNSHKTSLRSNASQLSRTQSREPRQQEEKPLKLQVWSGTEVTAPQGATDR
compound,measurement,setting,value
O=C(c1ccc2cc(OCCCN3CCCCC3)ccc2c1)N1CCCC1 [Compound 1],effect of illumination of compound solution at 360 ± 20 nm on affinity,H3R [1],not affected
O=C(c1cccc(/N=N/c2cccc(OCCCN3CCCCC3)c2)c1)N1CCCC1 [Compound 28],increase in H3R binding affinity upon photoisomerization,"H3R [1]; illumination at 360 nm, PSS cis vs trans, listed as VUF14738",over 10 fold
same,affinity for H2R,hH2R,no measurable affinity
same,affinity for H4R,hH4R,no measurable affinity
same,change in current upon superfusion of compound only,H3R [2]; noninjected and H3R-GIRK expressing oocytes,did not result in changes in current
same,photoisomerization half-life,[3]; illumination 360 ± 20 nm,16 ± 0.9 s
same,photoisomerization half-life,[3]; illumination 434 ± 9 nm,11 ± 0.3 s
same,photodegradation (1H NMR and LC-MS),"[4]; 48 h illumination at 360 ± 20 nm, 0.77 mW/mm^2",no apparent photodegradation
same,resistance to fatigue / photobleaching,"[4]; over 1000 isomerization cycles, 360 ± 20 and 434 ± 9 nm, 20 s intervals",highly resistant to photobleaching
NCCc1c[nH]cn1 [Histamine],effect of illumination of compound solution at 360 ± 20 nm on affinity,H3R [1],not affected
NC(=NCc1ccc(Cl)cc1)SCCCc1cnc[nH]1 [clobenpropit],inhibition of GIRK channel activation by histamine (1 μM),"H3R [2]; simultaneous superfusion, 1 μM",fully inhibited
pertussis toxin,inhibition of GIRK channel activation by histamine (1 μM),"H3R [2]; pretreating the oocytes, 1.37 ng/oocyte",fully inhibited
